Source: PubChem BioAssay (Johns Hopkins Ion Channel Center)
The list is not random: actives were taken first. Their share in the collection is about 2.3%.
TRPC6 inhibitor = blocks the mouse TRPC6 cation channel; Q61143; HEK293-TRPC6, membrane potential dye, ACh-evoked depolarization; active compounds read low; B-score at 10 µM; actives 1.1% (n = 310,000);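 active = B-score under library mean minus 3 SD, initial fluorescence not abnormally high, positive integrated signal ratio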;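 also: B-score derived from integrated fluorescence ratio over the kinetic read; more negative B-score means stronger inhibition of depolarization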
TRPC4 potent = TRPC4 (mouse) allosteric potentiation; actives 0.42% (n = 310,000); B-score at 10 µM; Q9QUQ5; HEK293 TRPC4beta/mu-opioid, DAMGO EC20, Fluo-4 Ca2+ flux; active compounds read high;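 active = B-score of calcium response area above 5 SD of library B-scores, with initial fluorescence ratio within 5 SD of library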;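 also: B-score of integrated fluorescence ratio over time as area under calcium response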
TRPC4 agonist = TRPC4 (mouse) channel activation | HEK293 TRPC4beta/mu-opioid, Fluo4 calcium fluorescence; active compounds read high | B-score at 10 µM | Q9QUQ5 | actives 0.49% (n = 310,000) | AID 2237;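 active = B-score above 5 SD of library B-scores, and initial fluorescence ratio not above library mean plus 5 SD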;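 also: positive B-score marks a calcium rise read as TRPC4 activation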
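Incubation: 45 min room-temperature Fluo4 loading, 110 s read / System: HEK293 cells stably co-expressing mouse TRPC4beta and mu-opioid receptor / Signal: Fluo4 fluorescence, kinetic / Control set: buffer (low) and maximal DAMGO (high) / Measure: integrated baseline-normalised fluorescence ratio, converted to per-well B score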
TRPC6 activator = activates the mouse TRPC6 cation channel | actives 0.13% (n = 310,000) | B-score at 10 µM | HEK293-TRPC6 membrane potential dye fluorescence; active compounds read high | Q61143;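 active = B-score of the integrated fluorescence ratio above library mean plus 3 SD, and starting fluorescence ratio within library mean plus 5 SD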;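 also: higher score means more depolarization so channel activation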
TRPC4 block = inhibitors of mouse TRPC4 channel. HEK293 TRPC4beta/mu-opioid, DAMGO-evoked Fluo4 calcium flux; active compounds read low. B-score at 10 µM. actives 0.39% (n = 300,000). AID 2247;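 active = B-score over 3 SD under the library average, no early fluorescence shift, positive overall ratio signal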
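material = TRPC4beta/mu-opioid receptor HEK293 cell line | probe or stimulus = sequential submaximal and maximal DAMGO stimulation | compound dosing = one concentration per compound | measured by = Fluo4 Ca2+ flux fluorescence | evaluation = integrated fluorescence ratio relative to baseline, converted to per-well B score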
Numbers without * were called inactive; i = inactive.

SMILES | TRPC6 inhibitor | TRPC4 potent | TRPC4 agonist | TRPC6 activator | TRPC4 block
O=C(Nc1nnc(-c2ccc(F)cc2)o1)c1cc(Cl)sc1Cl | i | i | 220* | i | i
COc1ccc(OCCNC(=O)C(c2ccccc2)c2ccccc2)cc1 | i | i | i | i | i
O=C(c1cccs1)c1no[n+]([O-])c1C(=O)c1cccs1 | i | i | 54* | i | i
Brc1ccc2[nH]c3c(NCc4ccccn4)ncnc3c2c1 | i | i | 61* | i | i
OC(CN1CCN(Cc2ccc3c(c2)OCO3)CC1)c1c[nH]c2ccccc12 (stereo unspecified) | i | i | i | i | i
CCN(CCn1cccn1)C(=O)c1cc(COc2ccc(F)cc2Cl)on1 | i | i | i | i | i
O=C(CN1c2ccccc2S(=O)(=O)c2ccccc21)Nc1ccccc1F | i | i | i | i | i
COc1ccccc1C(=O)NNC1=C(C(=O)C(F)(F)F)CCC1 | i | i | 93* | i | i
CCN(CC)CCOC(=O)C1(c2ccccc2)CCOCC1 | i | i | 60* | i | i
COc1ccc(C2CC(=O)N3CN(c4ccc(C)c(Cl)c4)CSC3=C2C#N)cc1OC (stereo unspecified) | i | i | i | i | -6*
O=[N+]([O-])c1ccccc1CNC1CCCc2ccccc21 (stereo unspecified) | i | i | i | i | -6*
CCCCN(C)CCNC(=O)C(NC(=O)C1CCC(C)CC1)C(C)C (stereo unspecified) | i | i | 52* | i | i
COc1cccc(CCNC(=O)C2CCC(=O)N(C3CC3)C2)c1OC (stereo unspecified) | i | i | i | i | i
Cc1ncc(CN2CCC(CO)(CCc3ccccc3)CC2)s1 | i | i | 73* | i | i
CCC(c1nnnn1C(C)(C)C)N(Cc1ccco1)Cc1cc2cccc(C)c2[nH]c1=O (stereo unspecified) | i | i | i | i | i
O=C(CC1S/C(=N\S(=O)(=O)c2ccccc2)N(c2ccccc2)C1=O)Nc1ccc(F)cc1 (stereo unspecified) | i | 10* | i | i | i
CCN(CC)c1ccc(NC(=O)CCS(=O)(=O)c2ccc(Br)cc2)c(C)c1 | i | i | i | i | i
Cc1cc(-c2ccc(C)c(S(=O)(=O)N3CCN(C(=O)c4ccco4)CC3)c2)on1 | i | 45* | i | i | i
O=c1[nH]ncc(N2CCN(C(c3ccccc3)c3ccccc3)CC2)c1Cl | i | i | i | i | -9*
Cn1c(N2CCN(C(=O)NCc3ccccc3)CC2)nc2ccccc21 | i | i | i | i | i
CCc1ccc2nc3n[nH]c(N)c3cc2c1 | i | i | 68* | i | i
CCN1CCN(c2ncnc3scc(-c4ccc(C)c(C)c4)c23)CC1 | i | i | i | i | i
N=c1ccn(Cc2ccc(Cl)cc2)cc1 | i | i | i | i | i
CCc1cc(=O)oc2cc(C)cc(OCC(=O)NCCCn3ccnc3)c12 | i | i | i | i | i
Cc1cccc(NC(=S)N(CCCN(C)C)Cc2cc3cc4c(cc3[nH]c2=O)OCO4)c1 | i | i | i | i | i
SMILES | TRPC6 inhibitor | TRPC4 potent | TRPC4 agonist | TRPC6 activator | TRPC4 block
Brc1ccc(CN2CCN(Cc3c[nH]c4ccccc34)CC2)cc1 | i | i | i | i | i
Cc1ccc(-c2nnc(SCC(=O)NNC(=O)COc3cccc(C)c3)n2C)cc1 | i | i | i | i | i
COc1ccc(OCC(=O)NNC(=O)c2ccc3c(=O)n4c(nc3c2)CCC4)cc1 | i | i | i | i | i
CSc1ccc(/C=C2\CCn3c2nc2cc(C(=O)O)ccc2c3=O)cc1 | i | i | i | i | i
C=CCNC(=S)N1CCN(c2ccccc2Cl)CC1 | i | i | i | i | i
Cc1c(Cl)ccc(S(=O)(=O)NCCCn2ccnc2)c1Cl | i | i | 50* | i | i
COc1ccc(CCNC(=O)C(=O)NCC2OCCN2S(=O)(=O)c2ccc(Cl)cc2)cc1OC (stereo unspecified) | i | i | i | i | i
COc1ccc(OCC(O)CNCCOc2ccccc2OC)c(C(C)(C)C)c1 (stereo unspecified) | i | i | i | i | i
